Results published in ChEMBL document CHEMBL4689842, “EUbOPEN Chemogenomics Library wave 1” (2021).

Legend:
Format in all cases: toxicity, cell-based
[1] = tested on: Fibroblast; assay: Multiplex assay against human fibroblast
Procedure, shortened: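 Live cells carried four stains from seeding: Hoechst33342, BioTracker Green Microtubule Cytoskeleton Dye, MitoTracker Red and Annexin V Alexa Fluor 680. They were imaged on a CQ1 microscope at 37°C and 5% CO2 after compound addition. Using CellPathfinder machine-learning gating, cells were split into Hoechst high-intensity objects or normal cells, normal cells into healthy, pyknosed or fragmented nuclei, and pyknosed cells into mitotic or apoptotic; tubulin, mitochondrial-mass and membrane-permeability phenotypes are per cents of healthy-nucleus cells.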

[2] = tested on: HEK-293T; assay: Incucyte cell viability with HEK293T; details: human, 10 µM, compound concentration 10 uM; note: filed as whole numbers so only -1 and 0 and 1 occur
[3] = tested on: U2OS; assay: Incucyte cell viability with U2OS; details: human, 10 µM, compound concentration 10 uM; note: filed as whole numbers so only -1 and 0 and 1 occur
[4] = 24 h, 10 µM, compound concentration 10 uM, replicate 1
[5] = 24 h, 10 µM, compound concentration 10 uM, replicate 2
[6] = 48 h, 1 µM, compound concentration 1 uM, replicate 1
[7] = 48 h, 1 µM, compound concentration 1 uM, replicate 2
[8] = 48 h, 10 µM, compound concentration 10 uM, replicate 1
[9] = 48 h, 10 µM, compound concentration 10 uM, replicate 2
[10] = 6 h, replicate number 1, timepoint 6 hours
[11] = 12 h, replicate number 1, timepoint 12 hours
[12] = 18 h, replicate number 1, timepoint 18 hours
[13] = 24 h, replicate number 1, timepoint 24 hours

SMILES: CCCCCNC(=N)N/N=C/c1c[nH]c2ccc(OC)cc12.O=C(O)/C=C\C(=O)O [TEGASEROD MALEATE]
- Population Healthy Nuclei (%) [1, 4]: 7%
- Population Hoechst High Intensity Objects (%) [1, 4]: 18%
- Population Membrane Permeable-Phenotype (%) [1, 4]: 12%
- Population Mitochondria Different-Phenotype (%) [1, 4]: 37%
- Population Mitotic Cells (%) [1, 4]: 25%
- Population Normal (%) [1, 4]: 81%
- Population Pyknosed Nuclei (%) [1, 4]: 53%
- Population Tubulin-Different-Phenotype (%) [1, 4]: 75%
- Total Cell Count [1, 4]: 133
- Population Apoptotic (%) [1, 5]: 100%
- Population Fragmented Nuclei (%) [1, 5]: 44%
- Population Healthy Nuclei (%) [1, 5]: 26%
- Population Hoechst High Intensity Objects (%) [1, 5]: 39%
- Population Membrane Permeable-Phenotype (%) [1, 5]: 100%
- Population Mitochondria Different-Phenotype (%) [1, 5]: 100%
- Population Mitotic Cells (%) [1, 5]: 0%
- Population Normal (%) [1, 5]: 60%
- Population Pyknosed Nuclei (%) [1, 5]: 28%
- Population Tubulin-Different-Phenotype (%) [1, 5]: 100%
- Total Cell Count [1, 5]: 70
- Population Apoptotic (%) [1, 6]: 50%
- Population Fragmented Nuclei (%) [1, 6]: 37%
- Population Healthy Nuclei (%) [1, 6]: 58%
- Population Hoechst High Intensity Objects (%) [1, 6]: 15%
- Population Membrane Permeable-Phenotype (%) [1, 6]: 10%
- Population Mitochondria Different-Phenotype (%) [1, 6]: 1%
- Population Mitotic Cells (%) [1, 6]: 50%
- Population Normal (%) [1, 6]: 84%
- Population Pyknosed Nuclei (%) [1, 6]: 4%
- Population Tubulin-Different-Phenotype (%) [1, 6]: 24%
- Total Cell Count [1, 6]: 115
- Population Apoptotic (%) [1, 7]: 66%
- Population Fragmented Nuclei (%) [1, 7]: 23%
- Population Healthy Nuclei (%) [1, 7]: 72%
- Population Hoechst High Intensity Objects (%) [1, 7]: 18%
- Population Membrane Permeable-Phenotype (%) [1, 7]: 12%
- Population Mitochondria Different-Phenotype (%) [1, 7]: 3%
- Population Mitotic Cells (%) [1, 7]: 33%
- Population Normal (%) [1, 7]: 81%
- Population Pyknosed Nuclei (%) [1, 7]: 3%
- Population Tubulin-Different-Phenotype (%) [1, 7]: 44%
- Total Cell Count [1, 7]: 94
- Population Apoptotic (%) [1, 8]: 76%
- Population Fragmented Nuclei (%) [1, 8]: 48%
- Population Healthy Nuclei (%) [1, 8]: 20%
- Population Hoechst High Intensity Objects (%) [1, 8]: 33%
- Population Membrane Permeable-Phenotype (%) [1, 8]: 17%
- Population Mitochondria Different-Phenotype (%) [1, 8]: 23%
- Population Mitotic Cells (%) [1, 8]: 23%
- Population Normal (%) [1, 8]: 66%
- Population Pyknosed Nuclei (%) [1, 8]: 30%
- Population Tubulin-Different-Phenotype (%) [1, 8]: 64%
- Total Cell Count [1, 8]: 127
- Population Apoptotic (%) [1, 9]: 85%
- Population Fragmented Nuclei (%) [1, 9]: 52%
- Population Healthy Nuclei (%) [1, 9]: 15%
- Population Hoechst High Intensity Objects (%) [1, 9]: 45%
- Population Membrane Permeable-Phenotype (%) [1, 9]: 30%
- Population Mitochondria Different-Phenotype (%) [1, 9]: 50%
- Population Mitotic Cells (%) [1, 9]: 15%
- Population Normal (%) [1, 9]: 54%
- Population Pyknosed Nuclei (%) [1, 9]: 31%
- Population Tubulin-Different-Phenotype (%) [1, 9]: 80%
- Total Cell Count [1, 9]: 115
- Growth Rate ([2]; 0 h, replicate number 2, timepoint 0 hours): 1
- Growth Rate [2, 10]: 0
- Growth Rate [2, 11]: 0
- Growth Rate [2, 12]: 0
- Growth Rate [2, 13]: 0
- Growth Rate [3, 10]: 0
- Growth Rate [3, 11]: 0
- Growth Rate [3, 12]: 0
- Growth Rate [3, 13]: 0
